# Measurements as given in ChEMBL document CHEMBL4190277, “Discovery of imidazopyridines containing isoindoline-1,3-dione framework as a new class of BACE1 inhibitors: Design, synthesis and SAR analysis” (Eur J Med Chem, 2017).
# Columns and labels:
# [1] = target: T1, Beta-secretase 1 (Homo sapiens, UniProt P56817); assay: Inhibition of human BACE1 (1 to 460 residues) expressed in baculovirus expression system at 50 uM using Rh-EVNLDAEFK-quencher as substrate after 90 mins by FRET assay
# Summary of the method: (§1)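 FRET kit assay, manufacturer's protocol with small modifications. Compounds were taken from DMSO stocks and diluted in assay buffer (50 mM sodium acetate, pH 4.5). Substrate and compound were mixed, then enzyme (1 U/mL) was added to start the reaction. After about 90 min at room temperature, 2.5 M sodium acetate stop solution was added. Read-out was fluorescence at Ex 545/Em 585 nm. Triplicate wells, 3–4 independent experiments, mean ± SEM; OM99 served as reference inhibitor.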
# [2] = target: T1, Beta-secretase 1; assay: Inhibition of human BACE1 (1 to 460 residues) expressed in baculovirus expression system at 10 uM using Rh-EVNLDAEFK-quencher as substrate after 90 mins by FRET assay; summary of the method: as §1
# [3] = target: T1, Beta-secretase 1; assay: Inhibition of human BACE1 (1 to 460 residues) expressed in baculovirus expression system using Rh-EVNLDAEFK-quencher as substrate after 90 mins by FRET assay
# Summary of the method: as §1, with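 “added.” for “added. Read-out was fluorescence at Ex 545/Em 585 nm.”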
# T1 sequence (P56817 whole entry, the tested form may be a part): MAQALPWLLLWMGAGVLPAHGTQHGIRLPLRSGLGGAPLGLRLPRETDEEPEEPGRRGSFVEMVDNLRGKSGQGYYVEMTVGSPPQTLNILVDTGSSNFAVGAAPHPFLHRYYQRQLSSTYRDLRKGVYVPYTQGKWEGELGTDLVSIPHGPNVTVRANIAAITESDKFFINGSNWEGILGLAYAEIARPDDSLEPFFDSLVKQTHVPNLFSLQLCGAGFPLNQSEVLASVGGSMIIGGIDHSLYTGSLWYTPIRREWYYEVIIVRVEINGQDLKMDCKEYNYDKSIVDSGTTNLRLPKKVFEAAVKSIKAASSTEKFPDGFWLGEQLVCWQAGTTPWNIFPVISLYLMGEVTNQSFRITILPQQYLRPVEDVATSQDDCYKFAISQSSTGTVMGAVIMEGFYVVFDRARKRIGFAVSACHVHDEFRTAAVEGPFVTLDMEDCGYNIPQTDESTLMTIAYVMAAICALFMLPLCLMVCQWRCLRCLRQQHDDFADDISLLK
Structure (SMILES),inhibition [1],inhibition [2],IC50 [3]
O=C1c2ccccc2C(=O)N1CCCOc1ccc(-c2nc3ccccn3c2NC2CCCCC2)cc1,< 10%,< 10%,
COc1cc(-c2nc3ccc(Cl)cn3c2NC(C)(C)C)ccc1OCCCN1C(=O)c2ccccc2C1=O,37.9%,19.4%,
Cc1cccn2c(NC3CCCCC3)c(-c3ccc(OCCCN4C(=O)c5ccccc5C4=O)cc3)nc12,69.4%,44.4%,
O=C1c2ccccc2C(=O)N1CCCOc1ccc(-c2nc3ccc(Br)cn3c2NC2CCCCC2)cc1,45.3%,32.2%,
COc1cc(-c2nc3ccc(Br)cn3c2NC2CCCCC2)ccc1OCCCN1C(=O)c2ccccc2C1=O,43.2%,36.7%,
CC(C)(C)Nc1c(-c2ccc(OCCCN3C(=O)c4ccccc4C3=O)cc2)nc2ccc(Br)cn12,34.3%,7.87%,

# The remaining lines, values ahead:
inhibition [1],inhibition [2],IC50 [3],Structure (SMILES)
33%,17.7%,,CC(C)(C)Nc1c(-c2ccc(OCCCN3C(=O)c4ccccc4C3=O)cc2)nc2ccc(Cl)cn12
88.1%,26.9%,14.9 µM,COc1cc(-c2nc3ccc(Cl)cn3c2NC2CCCCC2)ccc1OCCCN1C(=O)c2ccccc2C1=O
87.9%,61.5%,5.93 µM,Cc1cccc2nc(-c3ccc(OCCCN4C(=O)c5ccccc5C4=O)cc3)c(NC3CCCCC3)n12
48.7%,33.2%,,COc1cc(-c2nc3ccc(Br)cn3c2NC(C)(C)C)ccc1OCCCN1C(=O)c2ccccc2C1=O
19.6%,11.5%,,O=C1c2ccccc2C(=O)N1CCCOc1ccc(-c2nc3ccc(Cl)cn3c2NC2CCCCC2)cc1
100%,61.3%,2.84 µM,Cc1ccn2c(NC3CCCCC3)c(-c3ccc(OCCCN4C(=O)c5ccccc5C4=O)cc3)nc2c1
63.7%,37.6%,29.4 µM,Cc1ccc2nc(-c3ccc(OCCCN4C(=O)c5ccccc5C4=O)cc3)c(NC3CCCCC3)n2c1
69.5%,29.3%,,COc1cc(-c2nc3ccccn3c2NC2CCCCC2)ccc1OCCCN1C(=O)c2ccccc2C1=O
18.3%,24.2%,,Cc1ccn2c(NC(C)(C)C)c(-c3ccc(OCCCN4C(=O)c5ccccc5C4=O)cc3)nc2c1
